PMC10693930 (Biochemistry, 2023)

Key:
Assay type in all cases: biochemical
[1] = biological target: T1, E418A SaPC (Staphylococcus aureus, UniProt A0A0H3JRU9, E418A); assay: Pyruvate carboxylation assay; conditions: up to 4 mM acetyl-CoA and 30 mM CoA
[2] = biological target: T2, K46A SaPC (Staphylococcus aureus, UniProt A0A0H3JRU9, K46A); assay: Pyruvate carboxylation assay
[3] = biological target: T3, K411A SaPC (Staphylococcus aureus, UniProt A0A0H3JRU9, K411A); assay: Pyruvate carboxylation assay
[4] = biological target: T4, R21A SaPC (Staphylococcus aureus, UniProt A0A0H3JRU9, R21A); assay: Pyruvate carboxylation assay
[5] = biological target: T3, K411A SaPC; assay: ADP phosphorylation assay
[6] = biological target: T5, WT SaPC (Staphylococcus aureus, UniProt A0A0H3JRU9); assay: ADP phosphorylation assay
[7] = biological target: T5, WT SaPC; assay: Pyruvate carboxylation assay; conditions: for EC50: Ka (apparent activation constant)
[8] = biological target: T1, E418A SaPC; assay: Pyruvate carboxylation inhibition assay with CT domain inhibitors
[9] = biological target: T2, K46A SaPC; assay: as above; conditions: 2.5 mM acetyl-CoA vs none
[10] = biological target: T4, R21A SaPC; assay: as above; conditions: 2.5 mM acetyl-CoA vs none
[11] = biological target: T5, WT SaPC; assay: Pyruvate carboxylation inhibition assay with CT domain inhibitors
Method in brief: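 WT SaPC (5 μg/mL) was pre-incubated with inhibitor and acetyl-CoA, and the reaction was started with 10× substrate mix (final 25 mM NaHCO3, 2.5 mM ATP, 12 mM pyruvate). MDH-coupled (10 U/mL MDH, 0.12 mM NADH); change in A340 monitored. Inhibitor 0–1 mM or 0–50 mM by compound. MDH-only controls. Triplicate; SD of three trials.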

[12] = Acyl-CoA + 20 mM L-aspartate, Table 1

SMILES	activation of pyruvate carboxylation [1]	EC50 [2]	EC50 [3]	EC50 [4]	EC50 [5]	EC50 [6]	h (Hill coefficient) [7, 12]	h (Hill coefficient) ([7]; Acyl-CoA alone, Table 1)	EC50 [7, 12]	EC50 ([7]; WT SaPC, Table 2 series)	increase of apparent Ka in the presence of L-aspartate ([7]; WT SaPC, 20 mM L-aspartate vs none)	inhibition of pyruvate carboxylation [8]	change of inhibition in the presence of acetyl-CoA ([8]; 500 μM acetyl-CoA)	increase in the IC50 for oxalate inhibition [9]	increase in the IC50 for oxalate inhibition [10]	change of potency in the presence of acetyl-CoA ([11]; SaPC, CT domain inhibitors)	increase in the IC50 for oxalate inhibition ([11]; WT SaPC, acetyl-CoA at ~7 times the Ka value (10 μM, Figure 6C))	increase in the IC50 for oxalate inhibition ([11]; WT SaPC, in the presence of CoA (500 μM, Figure 6B))	change of the IC50 for oxalate inhibition ([11]; WT SaPC, in the presence of L-aspartate (5 mM, Figure 6B))	increase in the IC50 for oxalate inhibition ([11]; WT SaPC, saturating acetyl-CoA vs none)
CC(C)(COP(=O)(O)OP(=O)(O)OC[C@H]1O[C@@H](n2cnc3c(N)ncnc32)[C@H](O)[C@@H]1OP(=O)(O)O)[C@@H](O)C(=O)NCCC(=O)NCCS [CoA]	unresponsive to activation	1500 ± 100 µM	100 ± 4.8 µM	1800 ± 53 µM	420 ± 30 µM	320 ± 30 µM	1.8 ± 0.2	1.4 ± 0.2	130 ± 10 µM	49 ± 7 µM	~ 4 fold									
O=C(O)C(=O)O [oxalate]												inhibited	unchanged	8 fold	8 fold	significantly reduced potency	~ 6 fold	~ 13 fold	did not alter	> 20 fold
